# Results of several laboratories.
SMILES,target or system,test,setting,quantity,value
COc1ccc([S+]([O-])c2ccc(OC)c(OC)c2OC)cc1 (stereo not shown),Leishmania braziliensis,"parasite growth, MTT",promastigote,IC50,15 µM
CC1=NN(CNC(=O)c2ccccn2)C(=O)C1=NNn1c(-c2ccccc2)nc2ccccc2c1=O,Trichophyton rubrum,"microbial growth, broth dilution",,MIC,104 µM
COc1ccc(Sc2ccc(C)cc2)c(OC)c1OC,Leishmania braziliensis,"parasite growth, MTT","24 h, promastigote",IC50,40.3 µM
CC(C)(C)Nc1c(-c2ccc3c(c2)OCO3)nc2ncccn12,Leishmania amazonensis,"parasite growth, MTT","72 h, promastigote",IC50,> 100 µM
CC1=NN(CNc2ccc(C(=O)O)cc2)C(=O)C1=NNn1c(-c2ccccc2)nc2ccccc2c1=O,Trichophyton rubrum,"microbial growth, broth dilution",,MIC,101 µM
O=C(Nc1cccc(-c2cccc(-c3nc4ccccc4[nH]3)c2)c1)NC1CC1c1ccccc1 (stereo not shown),HEK293,cell growth or viability,,IC50,> 10 µM
COc1ccc(-c2nc3ncccn3c2NC(C)(C)CC(C)(C)C)cc1O,Leishmania amazonensis,"parasite growth, MTT","72 h, promastigote",IC50,> 100 µM
Clc1ccccc1-c1ccc(CNCC2(N3CCCC3)COC2)o1,GBM6,cell growth or viability,"30 µM, 48 h",viability,80.6%
CCCCc1nc2ncccn2c1NC(C)(C)CC(C)(C)C,Leishmania amazonensis,"parasite growth, MTT","72 h, promastigote",IC50,47.8 µM
COc1ccc(-c2ccc(-c3ccc(C(=N)N)nc3)s2)cc1Cl,NCI-H322M,"cell growth or viability, SRB",,GI50,1.67 µM
COc1ccc(Oc2ccc(-c3c(C)[nH]c(C)c(Cl)c3=O)cc2)cc1,HEK293,cell growth or viability,,IC50,> 10 µM
CC(=O)NCN1N=C(C)C(=NNn2c(-c3ccccc3)nc3ccccc3c2=O)C1=O,Trichophyton rubrum,"microbial growth, broth dilution",,MIC,120 µM
CCOC(=O)c1cn(CC)c2cc(N3CCCCCC3)c(F)cc2c1=O,HEK293,cell growth or viability,,IC50,> 10 µM
c1ccc(-c2ccc(CNCC3(N4CCCC4)COC3)o2)cc1,T98G,cell growth or viability,"30 µM, 48 h",viability,74.2%
Cc1[nH]cc(Br)c(=O)c1-c1ccc(Oc2ccccc2)cc1,HEK293,cell growth or viability,,IC50,> 10 µM
c1cnc2nc(-c3ccc4c(c3)OCO4)c(NCCN3CCOCC3)n2c1,Leishmania amazonensis,"parasite growth, MTT","72 h, promastigote",IC50,> 100 µM
